Results published in ChEMBL document CHEMBL1156051, “Synthesis and evaluation of lysophosphatidylserine analogues as inducers of mast cell degranulation. Potent activities of lysophosphatidylthreonine and its 2-deoxy derivative” (J Med Chem, 2009).
Active and inactive are the calls of the source. The rule behind the calls is not given here.

How the values were obtained:
Mast cell [1] = experiment: Induction of Wistar rat peritoneal mast cell degradation assessed as concanavalin A-induced histamine release after 15 mins fluorometric assay; assay type: functional, cell-based; details: 0.25 h
Outline: (§1)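 Peritoneal mast cells at 5 × 10^4/mL in HEPES-buffered Tyrode stimulated with analogue plus 100 μg/mL concanavalin A for 15 min at 37 C. Supernatant histamine measured fluorometrically and expressed as percent of total cell histamine. Means ± SE of three independent experiments.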

Mus musculus [2] = experiment: Effect on hypothermic effect in mast cell-deficient WBB6F1 mouse assessed as reduction in rectal temperature at 10 ug, iv measured every 5 to 10 mins for 60 mins; assay type: functional, organism-based
Outline: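 W/Wv mast cell-deficient mice, with C57BL/6 as comparison, were given 10 μg iv in PBS containing 0.1% BSA. Rectal temperature was monitored every 5 or 10 min for 60 min. Three independent experiments.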

Mast cell [3] = experiment: Induction of Wistar rat peritoneal mast cell degradation assessed as anti-DNP IgE-induced histamine release at 0.01 to 10 uM after 15 mins fluorometric assay; assay type: functional, cell-based
CHO-K1 [4] = experiment: Increase in MAPK level in CHOK1 cells at 0.01 to 10 uM by Western blotting; assay type: functional, cell-based; details: Cricetulus griseus
Outline: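 Serum-starved mock (empty vector) transfected CHO-K1 cells were stimulated for 5 min at 37 C and cooled on ice to stop. Lysates (6 μg protein) were Western blotted for phospho- and total p42/p44 MAP kinase.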

Mast cell [5] = experiment: Induction of C57BL/6 mouse peritoneal mast cell degradation assessed as concanavalin A-induced histamine release after 15 mins fluorometric assay; assay type: functional, cell-based; details: C57BL/6, Mast cell, 0.25 h
Outline: (§2)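 Peritoneal mast cells at 5 × 10^4/mL in HEPES-buffered Tyrode stimulated with analogue plus 10 μg/mL concanavalin A for 15 min at 37 C. Supernatant histamine measured fluorometrically and expressed as percent of total cell histamine. Means ± SE of three independent experiments.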

[6] = Cytotoxicity against concanavalin A-stimulated Wistar rat peritoneal mast cells assessed as LDH release at 50 uM; assay type: cell-based
Rattus norvegicus [7] = experiment: Effect on hypothermic effect in Wistar rat assessed as reduction in rectal temperature at 20 to 200 ug, iv measured every 5 to 10 mins for 60 mins; assay type: functional, organism-based
Outline: (§3)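 Analogue suspended in PBS with 0.1% BSA and injected iv into C57BL/6 mice or Wistar rats; rectal temperature recorded by probe every 5 or 10 min for 60 min. Means of three independent experiments.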

Mus musculus [8] = experiment: Effect on hypothermic effect in C57BL/6 mouse assessed as reduction in rectal temperature at 25 to 100 ug, iv measured every 5 to 10 mins for 60 mins; assay type: functional, organism-based; outline: as §3
CHO-K1 [9] = experiment: Inhibition of forskolin-induced cAMP production in CHOK1 cells at 0.01 to 10 uM after 30 mins by EIA; assay type: functional, cell-based; details: Cricetulus griseus
Outline: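 Mock-transfected CHO-K1 cells were cultured overnight and pretreated 20 min with 0.5 mM IBMX, then costimulated with analogue and 25 μM forskolin for 30 min at 37 C; accumulated cAMP was measured by EIA.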

[10] = target: Probable G-protein coupled receptor 34 (Mus musculus) (UniProt Q9R1K6); experiment: Activation of mouse GPR34 expressed in CHOK1 cells assessed as increase in intracellular calcium level by spectrofluorimetry; assay type: functional, cell-based; details: CHO-K1
Outline: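 Fura-2-loaded CHO-K1 cells stably expressing flag-tagged GPR34 (G418 selection, then anti-flag immunomagnetic positive selection), stimulated with analogue at 2 μM; [Ca2+]i read fluorometrically as ratio of 500 nm emission at 340/380 nm excitation.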

[11] = target: Probable G-protein coupled receptor 34 (Mus musculus) (UniProt Q9R1K6); experiment: Activation of mouse GPR34 expressed in CHOK1 cells assessed as phosphorylated ERK level at 0.01 to 10 uM by Western blotting; assay type: cell-based; details: CHO-K1
Outline: (§4)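 Serum-starved CHO-K1 cells stably expressing flag-tagged GPR34 were stimulated with analogue for 5 min at 37 C and stopped by rapid cooling on ice. Lysates (6 μg protein) were Western blotted with antibodies to phospho-p42/p44 and total p42/p44 MAP kinase. Mock-transfected cells served as control.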

CHO-K1 [12] = experiment: Increase in intracellular calcium level in CHOK1 cells by spectrofluorimetry; assay type: functional, cell-based; details: Cricetulus griseus
Outline: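 Fura-2-loaded mock-transfected CHO-K1 cells were stimulated at 2 μM; [Ca2+]i read as 500 nm emission ratio at 340/380 nm excitation.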

[13] = target: Probable G-protein coupled receptor 34 (Mus musculus) (UniProt Q9R1K6); experiment: Activation of mouse GPR34 expressed in CHOK1 cells assessed as inhibition of forskolin-induced cAMP production at 0.01 to 10 uM after 30 mins by EIA; assay type: functional, cell-based; details: CHO-K1
Outline: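 CHO-K1 stably expressing flag-tagged mouse GPR34, cultured overnight, pretreated 20 min with 0.5 mM IBMX, then costimulated with analogue plus 25 μM forskolin for 30 min at 37 C; cAMP measured by EIA, level without ligand set as 100%.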

[14] = target: Probable G-protein coupled receptor 34 (Mus musculus) (UniProt Q9R1K6); experiment: Activation of mouse GPR34 expressed in CHOK1 cells assessed as total ERK level at 0.01 to 10 uM by Western blotting; assay type: cell-based; details: CHO-K1; outline: as §4
Mast cell [15] = experiment: Stimulation of mouse bone marrow-derived mast cell degranulation; assay type: functional, cell-based
Mast cell [16] = experiment: Induction of Wistar rat peritoneal mast cell degradation assessed as concanavalin A-induced histamine release at 0.01 to 10 uM after 15 mins fluorometric assay; assay type: functional, cell-based; outline: as §1
Mast cell [17] = experiment: Induction of C57BL/6 mouse peritoneal mast cell degradation assessed as concanavalin A-induced histamine release at 0.01 to 10 uM after 15 mins fluorometric assay; assay type: functional, cell-based; outline: as §2
Rattus norvegicus [18] = experiment: Effect on hypothermic effect in Wistar rat assessed as reduction in rectal temperature at 20 to 100 ug, iv measured every 5 to 10 mins for 60 mins; assay type: functional, organism-based
Outline: (§5)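 Analogue suspended in PBS with 0.1% BSA and given intravenously; rectal temperature read with a rectal probe every 5 or 10 min for 60 min. Means ± SE of three independent experiments.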

Mast cell [19] = experiment: Ratio of lysophosphatidylserine EC50 to compound EC50 for induction of concanavalin A-stimulated Wistar rat peritoneal mast cell […] associated histamine release; assay type: functional
Mus musculus [20] = experiment: Effect on hypothermic effect in C57BL/6 mouse assessed as reduction in rectal temperature at 1 to 5 ug, iv measured every 5 to 10 mins for 60 mins; assay type: functional, organism-based; outline: as §5
Mus musculus [21] = species on record: Mus musculus; experiment: Ratio of compound activity over lysophosphatidylserine activity for induction of hypothermic effect in C57BL/6 mouse; assay type: functional
Mast cell [22] = experiment: Induction of Wistar rat peritoneal mast cell degranulation assessed as concanavalin A-induced histamine release at 0.03 uM pretreated for 15 mins measured after washout with 0.01% fatty acid-free BSA by fluorometric assay; assay type: functional, cell-based
Outline: (§6)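 Rat peritoneal mast cells preincubated with analogue, then washed with buffer containing 0.01% or 0.5% fatty-acid-free BSA. Cells then challenged with concanavalin A, and histamine release measured.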

Mast cell [23] = experiment: Ratio of lysophosphatidylserine EC50 to compound EC50 for induction of concanavalin A-stimulated C57BL/6 mouse peritoneal mast cell […] associated histamine release; assay type: functional
Mast cell [24] = experiment: Ratio of compound activity over lysophosphatidylserine activity for induction of anti-DNP IgE-stimulated Wistar rat peritoneal mast cell […] associated histamine release; assay type: functional
[25] = system: G protein-coupled receptor 34 (Mus musculus); experiment: Activation of mouse GPR34 expressed in CHOK1 cells assessed as phosphorylated ERK level at 0.01 to 10 uM by Western blotting; details: CHO-K1
Rattus norvegicus [26] = species on record: Rattus norvegicus; experiment: Ratio of compound activity over lysophosphatidylserine activity for induction of hypothermic effect in Wistar rat; assay type: functional
[27] = system: G protein-coupled receptor 34 (Mus musculus); experiment: Activation of mouse GPR34 expressed in CHOK1 cells assessed as increase in intracellular calcium level by spectrofluorimetry; details: CHO-K1
Mast cell [28] = experiment: Induction of Wistar rat peritoneal mast cell degranulation assessed as concanavalin A-induced histamine release at 0.03 uM pretreated for 15 mins measured after washout with 0.5% fatty acid-free BSA by fluorometric assay; assay type: functional, cell-based; outline: as §6
[29] = system: G protein-coupled receptor 34 (Mus musculus); experiment: Activation of mouse GPR34 expressed in CHOK1 cells assessed as total ERK level at 0.01 to 10 uM by Western blotting; details: CHO-K1
Mus musculus [30] = experiment: Increase in plasma histamine level in iv dosed C57BL/6 mouse after 2 mins by EIA; assay type: functional, organism-based
Outline: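 Mice injected i.v. with analogue in PBS with 0.1% BSA; blood taken 2 min after injection and plasma histamine measured by enzyme immunoassay. Means ± SE of three independent experiments.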

Probable G-protein coupled receptor 34 (Mus musculus), sequence (Q9R1K6 whole entry): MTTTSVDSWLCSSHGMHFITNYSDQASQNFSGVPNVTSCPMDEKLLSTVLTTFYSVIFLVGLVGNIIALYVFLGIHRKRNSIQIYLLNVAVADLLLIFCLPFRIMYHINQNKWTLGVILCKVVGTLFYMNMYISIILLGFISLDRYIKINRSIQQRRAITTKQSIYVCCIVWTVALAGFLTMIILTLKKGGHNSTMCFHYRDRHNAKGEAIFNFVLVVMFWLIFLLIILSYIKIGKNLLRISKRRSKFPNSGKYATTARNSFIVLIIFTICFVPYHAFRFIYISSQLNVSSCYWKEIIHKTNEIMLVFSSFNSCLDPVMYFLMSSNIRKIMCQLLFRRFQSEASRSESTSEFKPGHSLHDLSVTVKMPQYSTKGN

With `CCCCCCCCCCCCCCCCCC(=O)OC[C@@H](O)COP(=O)(O)OC[C@H](N)C(=O)O` the EC50 (Mast cell [1]) was 400 nM, the Activity (Mus musculus [2]) was “inactive” and the Activity (Mast cell [3]) was “Active”. The Activity (CHO-K1 [4]) was “inactive”, the EC50 (Mast cell [5]) was 100 nM and the Activity [6] was “Non-toxic”. The Activity (Rattus norvegicus [7]) was “Active”, the Activity (Mus musculus [8]) was “Active” and the Activity (CHO-K1 [9]) was “inactive”. The Activity [10] was “Active”, the Activity [11] was “Active” and the Activity (CHO-K1 [12]) was “inactive”. For the same compound, the Activity [13] was “Active”, the Activity [14] was “Active” and the Activity (Mast cell [15]) was “inactive”.
For `CCCCCCCCCCCCCCCCCC(=O)OC[C@@H](O)COP(=O)(O)O[C@H]1CN[C@@H](C(=O)O)C1`, the EC50 (Mast cell [1]) was greater than 10000 nM, the Activity (Mast cell [16]) was “inactive” and the Activity (Mast cell [17]) was “inactive”.
For `CCCCCCCCCCCC(=O)OC[C@@H](O)COP(=O)([O-])OCC[N+](C)(C)C` [LYSOPHOSPHATIDYLCHOLINE], the Activity [6] was “Toxic”.
With `CCCCCCCCCCCCCCCC(=O)OCCCOP(=O)(O)O[C@H](C)[C@H](N)C(=O)O` the EC50 (Mast cell [1]) was 60 nM, the Activity (Mast cell [16]) was “Active” and the Activity (Mast cell [17]) was “Active”.
With `CCCCCCCCCCCCCCCCCC(=O)OC[C@@H](O)COP(=O)(O)OC[C@H](N)C(=O)OC` the EC50 (Mast cell [1]) was greater than 10000 nM, the Activity (Mast cell [16]) was “inactive” and the Activity (Mast cell [17]) was “inactive”.
`CCCCCCCCCCCC(=O)OC[C@@H](O)COP(=O)(O)O[C@H](C)[C@H](N)C(=O)O` gave an EC50 (Mast cell [1]) of 150 nM and an EC50 (Mast cell [5]) of 50 nM.
For `CCCCCCCCCCCCCCCCCC(=O)N(C)C[C@@H](O)COP(=O)(O)OC[C@H](N)C(=O)O`, the EC50 (Mast cell [1]) was 10000 nM, the Activity (Mast cell [16]) was “inactive” and the Activity (Mast cell [17]) was “inactive”.
With `CCCCCCCCCCCCCCCCCC(=O)OC[C@@H](O)COP(=O)(O)O[C@H](C)[C@H](N)C(=O)O` the Activity (Rattus norvegicus [18]) was “Active”, the EC50 (Mast cell [1]) was 40 nM and the Activity (Mast cell [16]) was “Active”. For the same compound, the “Ratio EC50” value (Mast cell [19]) was 10, the Activity (Mus musculus [20]) was “Active” and the Ratio (Mus musculus [21]) was 20. The Activity (Mast cell [22]) was “Active”, the Activity (Mast cell [3]) was “Active” and the “Ratio EC50” value (Mast cell [23]) was 10. The Activity (CHO-K1 [4]) was “inactive”, the EC50 (Mast cell [5]) was 10 nM and the Ratio (Mast cell [24]) was 10. The Activity [6] was “Non-toxic”, the Activity [25] was “inactive” and the Ratio (Rattus norvegicus [26]) was 50. The Activity (CHO-K1 [9]) was “inactive”, the Activity [27] was “inactive” and the Activity [10] was “inactive”. For the same compound, the Activity [11] was “inactive”, the Activity (Mast cell [28]) was “inactive” and the Activity (CHO-K1 [12]) was “inactive”. The Activity (Mast cell [17]) was “Active”, the Activity [13] was “inactive” and the Activity [14] was “inactive”. The Activity [29] was “inactive” and the Activity (Mus musculus [30]) was “Active”.
For `CCCCCCCCCCCCCCCCCC(=O)OCCOP(=O)(O)OC[C@H](N)C(=O)O`, the EC50 (Mast cell [1]) was greater than 10000 nM, the Activity (Mast cell [16]) was “inactive” and the Activity (Mast cell [17]) was “inactive”.
Compound `CCCCCCCCCCCCCCCCCC(=O)OC[C@@H](COP(=O)(O)OC[C@H](N)C(=O)O)OC` has an EC50 (Mast cell [1]) of 5000 nM.
In the case of `CCCCCCCCCCCCCCCCCC(=O)OC[C@@H](O)COP(=O)(O)O[C@@H]1CCN[C@H]1C(=O)O`, the EC50 (Mast cell [1]) is reported as greater than 10000 nM, the Activity (Mast cell [16]) is reported as “inactive” and the Activity (Mast cell [17]) is reported as “inactive”.
`CCCCCCCCCCCCCCCCCC(=O)OC[C@H](O)COP(=O)(O)OC[C@H](N)C(=O)O` showed an EC50 (Mast cell [1]) of 1000 nM and an EC50 (Mast cell [5]) of 70 nM.
